GalR3 antag – antagonists of human GalR3; O60755; HEK293 GalR3-CNG cAMP membrane potential fluorescence; galR3 body fused to GalR1 C-terminus; inhibition, % at 3 µM; actives 0.44% (n = 360,000);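 active means inhibition above the screen-wide average plus 3 SD, cut at about 13% in these data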;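 further: forskolin and galanin both at EC90 stimulate the cells; cAMP rise reported by CNG channel membrane potential dye signal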
Target sequence (O60755 1-299 limits assumed): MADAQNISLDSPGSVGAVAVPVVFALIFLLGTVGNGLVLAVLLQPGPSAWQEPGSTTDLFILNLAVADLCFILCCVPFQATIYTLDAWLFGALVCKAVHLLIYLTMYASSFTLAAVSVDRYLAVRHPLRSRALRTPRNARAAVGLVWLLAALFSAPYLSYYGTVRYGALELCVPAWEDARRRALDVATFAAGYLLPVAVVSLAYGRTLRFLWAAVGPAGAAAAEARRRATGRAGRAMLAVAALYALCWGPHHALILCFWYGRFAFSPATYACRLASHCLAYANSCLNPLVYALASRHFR
MC4R barr agon – human MC4R agonism via beta-arrestin | P32245 | AID 540308 | actives 0.98% (n = 360,000) | U2OS MC4R beta-arrestin complementation, luminescence; percent of melanotan II response, DMSO zero | activation, % at 8.9 µM;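 active means activation above a per-plate cutoff, the mean activation of sample wells on that plate plus 3 SD, cut at about 8% in these data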
Target sequence (P32245 whole entry, looked up): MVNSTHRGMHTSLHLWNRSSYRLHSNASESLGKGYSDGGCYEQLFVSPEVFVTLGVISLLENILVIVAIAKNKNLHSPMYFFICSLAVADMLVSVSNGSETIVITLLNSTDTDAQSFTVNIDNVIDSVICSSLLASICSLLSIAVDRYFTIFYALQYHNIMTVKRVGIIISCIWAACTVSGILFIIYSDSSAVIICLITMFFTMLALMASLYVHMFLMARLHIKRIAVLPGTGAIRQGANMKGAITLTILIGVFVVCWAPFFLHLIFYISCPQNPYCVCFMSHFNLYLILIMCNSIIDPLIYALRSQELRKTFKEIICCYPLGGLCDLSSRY
Calb FLC – affects C. albicans growth with fluconazole | C. albicans CaCi-2 + fluconazole, Alamar Blue growth, 48 h | growth inhibition, % (concentration not given with the values) | actives 0.57% (n = 300,000);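 active means growth inhibition above about 58% in most replicates, limit read from the data, passing the limit was not always enough; inconclusive means exactly half the replicates above a set limit; inactive means most replicates below a set limit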;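 further: all wells also contain fluconazole at 8 µg/ml as a sub-toxic cotreatment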
MC4R antag cAMP – human MC4R antagonism in cAMP assay; P32245; MC4R-expressing cells, MTII-stimulated cAMP, LANCE TR-FRET; AID 540295; actives 0.48% (n = 360,000); inhibition, % at 6.5 µM;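 active means inhibition above its plate's cutoff, the mean of tested wells on that plate plus 3 SD, cut at about 29% in these data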
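Material: human MC4R-expressing U2OS cells. Probe or stimulus: Melanotan II challenge. Dosing: 6.5 µM single dose. Times: 30-min compound, 1-h challenge, 1-h detection, room temperature. Technique: TR-FRET with Eu-cAMP and labeled anti-cAMP, 671 nm. Replication: singlicate.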
Efflux pump inh – antifungal efflux pump inhibition, Nile Red retention. S. cerevisiae Candida pump triplex. actives 0.44% (n = 330,000). inhibition, % at 10 µM;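 active means plate passing quality check with inhibition over a set limit, or well fluorescence over plate mean plus 4 SD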;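 further: Nile Red retained in pooled yeast measured as flow cytometry median fluorescence; higher means more Nile Red kept so more efflux inhibition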
H9c2 TAG inh – reduces triacylglycerol accumulation in H9c2 cells; Nile Red lipid (TAG) fluorescence; cells loaded with 200 µM oleic acid; inhibition, % at 12.5 µM; actives 0.66% (n = 230,000); AID 651582;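 active means pattern-corrected inhibition of lipid staining of at least 50% with the nuclear-stain viability signal not falling by more than 50%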
Cmpd fluor yeast – counter-screen for efflux pump inhibitors: compound fluorescence; shares compounds with Efflux pump inh; S. cerevisiae AD/pABC3, flow cytometry; fluorescence ratio to DMSO, % at 10 µM; actives 4% (n = 1,700);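 active means fluorescence ratio to DMSO above its plate's cutoff, the plate mean ratio plus 5 SD, cut at about 210% in these data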;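 further: unstained yeast with no Nile Red so the signal is compound autofluorescence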
Mdr1 pump inh – inhibitors of Candida albicans Mdr1 efflux pump. shares compounds with Efflux pump inh. S. cerevisiae AD/CaMDR1, Nile Red efflux, flow cytometry. inhibition, % at 10 µM. actives 1% (n = 1,700); in the data active means inhibition above about 26%;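 further: higher means more Nile Red retained so more efflux inhibition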
CaCdr2 efflux inh – inhibitors of Candida albicans Cdr2 efflux pump; shares compounds with Efflux pump inh; S. cerevisiae AD/CaCDR2, Nile Red retention, flow cytometry; Nile Red retention ratio vs DMSO, % at 10 µM; actives 4% (n = 1,700); in the data active means Nile Red retention ratio vs DMSO above about 190%;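 further: higher ratio means more blocking of Cdr2 efflux of the dye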
Cdr1 pump inh – inhibitors of Candida albicans Cdr1 efflux pump | shares compounds with Efflux pump inh | actives 1% (n = 1,700) | AID 588522 | S. cerevisiae AD/CaCDR1, Nile Red efflux, flow cytometry | inhibition, % at 10 µM;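 active means inhibition above the screen-wide mean plus twice its standard deviation, cut at about 32% in these data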
A number is an active result; n = inactive; u = inconclusive; x = no result shown; + = active, no number. This is a sample that favours compounds with a hit; in the whole collection about 2.9% have one here.

SMILES	GalR3 antag	MC4R barr agon	Calb FLC	MC4R antag cAMP	Efflux pump inh	H9c2 TAG inh	Cmpd fluor yeast	Mdr1 pump inh	CaCdr2 efflux inh	Cdr1 pump inh
Cn1cc(Br)c(C(=O)Nc2sc3c(c2C#N)CCC3)n1	n	n	n	n	n	n	n	n	n	n
CC(C)Oc1ccc(C(=O)NC2CCSc3ccccc32)cc1 (configuration not stated)	n	n	n	n	n	n	x	x	x	x
COc1ccc(NC(=O)N(C)C[C@H]2Oc3c(NC(=O)Nc4c(C)noc4C)cccc3C(=O)N([C@H](C)CO)C[C@@H]2C)cc1	n	n	x	n	n	n	n	n	n	n
COC(=O)C1=C(C)N(Cc2cccc(C(F)(F)F)c2)C(=NCc2ccc3c(c2)OCO3)NC1c1ccccc1C(F)(F)F (configuration not stated)	n	x	x	x	x	x	x	x	x	x
O=S(=O)(c1cccc(-c2cn3cccnc3n2)c1)N1CCCCCC1	n	n	n	n	n	n	x	x	x	x
COc1cc(/C=N/N2CCN(c3ccc(Cl)cc3)CC2)cc(OC)c1OC(C)=O	n	n	n	n	1.2	x	n	n	n	n
OC(CCCN1CCCCC1)(c1ccccc1)c1ccc(C(F)(F)F)cc1 (configuration not stated)	n	n	x	n	x	n	x	x	x	x
O=C1OC(c2ccco2)=N/C1=C\c1ccc(-c2cccc(C(F)(F)F)c2)o1	n	n	n	n	1.2	x	n	n	n	n
CC(=O)OCCC(NS(=O)(=O)OCC(Cl)(Cl)Cl)c1ccccc1 (configuration not stated)	n	n	n	n	0.7	n	n	n	n	n
O=C(CCN1CCCCC1)c1ccc2c(c1)OCCO2	n	n	n	n	n	x	x	x	x	x
CCOC(=O)N(C)[C@H]1C[C@H]2c3[nH]c4c(-c5ccccc5)cccc4c3CCN2C(=O)[C@H]1[C@H](C)O	n	x	x	x	x	x	x	x	x	x
O=C(NC(=S)N1CCOCC1)C12CC3CCC(CC(C3)C1)C2	n	n	n	n	n	x	x	x	x	x
Cc1noc(C)c1C(=O)N1CCC2(CC1)Oc1ccc(F)cc1C(=O)C21CC(c2ccc(Cl)cc2)=NO1 (configuration not stated)	n	n	n	n	6.4	n	n	n	n	n
CCc1ccc(C2CC3C(CN2S(=O)(=O)c2ccc(C)cc2)C(=O)CC(c2ccc(CC)cc2)N3S(=O)(=O)c2ccc(C)cc2)cc1 (configuration not stated)	n	x	x	x	x	x	x	x	x	x
O=C(O)/C=C/c1cn(-c2ccccc2)nc1-c1ccc(-c2ccc([N+](=O)[O-])cc2)o1	n	n	n	n	0.9	n	n	n	n	n
CC[n+]1c(/C=C/c2ccc(N(C)C)cc2)ccc2ccccc21	n	n	n	n	11	x	+	n	n	n
Cc1c2ccncc2cc2c1[nH]c1ccccc12	n	n	x	n	x	n	n	n	n	n
Cc1ccnc(SC2CC(=O)N(c3ccc(Br)cc3)C2=O)n1 (configuration not stated)	n	n	n	n	1.1	x	n	n	n	n
COc1ccccc1CNS(=O)(=O)c1ccc(F)cc1Br	n	x	x	x	x	x	x	x	x	x
Oc1ccc(Cl)cc1C=Nc1ccc2c3c(cccc13)CC2	n	n	n	n	4.4	x	n	n	n	n
Cc1ccc(NC(=S)N(Cc2cccs2)Cc2cc3cccc(C)c3[nH]c2=O)cc1	n	n	n	n	8.9	n	n	n	n	n
CCCSc1nnc(-c2c[nH]c3ccccc23)n1C	x	n	n	n	0.5	n	n	n	n	n
COc1ccc(C(C)=O)cc1Cn1c(C)c(C(=O)NCc2ccc3c(c2)OCO3)sc1=O	n	n	x	n	x	n	x	x	x	x
O=C(COc1ccc(Cl)cc1Cl)NC1CCSC1=O (configuration not stated)	n	n	n	n	1.7	x	n	n	n	n
Cc1cnc(C)c(Nc2nc(C(N)Cc3ccc(C(F)(F)F)cc3)cs2)n1 (configuration not stated)	n	n	x	n	x	n	x	x	x	x
SMILES	GalR3 antag	MC4R barr agon	Calb FLC	MC4R antag cAMP	Efflux pump inh	H9c2 TAG inh	Cmpd fluor yeast	Mdr1 pump inh	CaCdr2 efflux inh	Cdr1 pump inh
CCN(CC)c1ccc(/C=c2/sc3nnc(-c4ccccc4C)n3c2=O)cc1	n	n	n	n	0.6	x	215	n	n	n
O=C(COC(=O)c1n[nH]c2ccccc12)Nc1cccc(S(=O)(=O)N2CCOCC2)c1	n	n	n	n	x	n	x	x	x	x
COc1cccc(C2CC(c3ccccc3)=NN2S(=O)(=O)c2ccc(C)cc2)c1OC (configuration not stated)	n	n	x	n	1.4	n	n	n	n	n
Fc1cccc(-c2cncc(N3CCN(CCN4CCCC4)CC3)n2)c1	n	n	x	n	x	n	x	x	x	x
COc1ccc(-c2csc(C(NC(C)=O)c3ccccc3)n2)cc1 (configuration not stated)	n	n	x	n	x	n	x	x	x	x
OC[C@@H]1CN(Cc2ccc(F)cc2)C[C@H](n2cnc3c(NCc4ccc(F)cc4)ncnc32)O1	n	n	x	n	x	n	x	x	x	x
O=C(NCc1ccco1)c1ccccc1NS(=O)(=O)c1ccc(Cl)s1	n	n	n	n	n	n	x	x	x	x
O=C(Oc1c(-c2ccccc2)c(=O)n2c3c(cccc13)CC2)c1ccc(Cl)cc1	n	n	n	n	n	n	n	n	n	n
CC1=NN(c2nc3ccccc3[nH]2)C(=O)/C1=C/N(C)C	x	n	n	n	2.4	n	n	n	n	n
CCCCSc1nc2c(cc1C#N)CCC2	n	n	n	n	n	x	x	x	x	x
COc1cccc2sc(Nc3nnc(-c4cccs4)o3)nc12	n	n	n	n	0.7	n	n	n	n	n
COC(=O)Cc1nnn2c1CC(OC)c1cc(Br)ccc1-2 (configuration not stated)	n	x	x	x	x	x	x	x	x	x
Fc1cccc(Cl)c1/C=N/Nc1ccccn1	n	n	n	n	n	n	x	x	x	x
Cc1ccccc1S(=O)(=O)Nc1ncnc2scc(-c3ccccc3)c12	n	n	n	n	11.4	n	n	n	n	n
Cc1cccc(C(=O)N2CCC(=O)N(C(COCc3cccc(C(F)(F)F)c3)Cc3ccccc3)CC2)c1 (configuration not stated)	n	n	n	n	1.0	n	n	n	n	n
CCC(Cc1ccccc1)NC(=O)c1ccc2nc(N3CCOCC3)sc2c1 (configuration not stated)	n	n	n	n	2.1	n	n	n	n	n
COc1ccc(NC(=O)Cn2cnc3sc(C)c(S(=O)(=O)N4CCOCC4)c3c2=O)cc1Cl	n	n	n	n	n	x	x	x	x	x
Cc1ccc2nc(NC(=O)CSc3nc4ccccc4o3)sc2c1	n	n	n	n	0.6	x	n	n	n	n
